In ChEMBL document CHEMBL4373668, “Bivalent AMPA receptor positive allosteric modulators of the bis(pyrimidine) series” (Medchemcomm, 2019):

Columns and labels:
[1] = target: T1, Glutamate receptor ionotropic, AMPA (Rattus norvegicus) (UniProt P19491+P19492+P19493+P19490); assay: Positive allosteric modulation of rat Purkinje neuron AMPA receptor assessed as change in kainate-induced current at 10^-12 M measured for 2 mins by patch clamp assay (rvb = 100%)
In short: (§1)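 Purkinje neurons were freshly isolated from the cerebellum of 12–16-day-old rat pups by protease/collagenase digestion at 34°C under O₂. Whole-cell patch clamp was used, with compounds given by fast perfusion in extracellular saline at pH 7.32. Kainic acid (20 µM) was applied three times per concentration, 2 min apart, with a 3-min washout between concentrations. Current amplitude was normalized to the KA control (100%), using 4–7 neurons per concentration.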

[2] = target: T1, Glutamate receptor ionotropic, AMPA (Rattus norvegicus); assay: Positive allosteric modulation of rat Purkinje neuron AMPA receptor assessed as change in kainate-induced current at 10^-11 M measured for 2 mins by patch clamp assay (rvb = 100%); in short: as §1
[3] = target: T1, Glutamate receptor ionotropic, AMPA (Rattus norvegicus); assay: Positive allosteric modulation of rat Purkinje neuron AMPA receptor assessed as change in kainate-induced current at 10^-10 M measured for 2 mins by patch clamp assay (rvb = 100%); in short: as §1
[4] = target: T1, Glutamate receptor ionotropic, AMPA (Rattus norvegicus); assay: Positive allosteric modulation of rat Purkinje neuron AMPA receptor assessed as change in kainate-induced current at 10^-9 M measured for 2 mins by patch clamp assay (rvb = 100%); in short: as §1
[5] = target: T1, Glutamate receptor ionotropic, AMPA (Rattus norvegicus); assay: Positive allosteric modulation of rat Purkinje neuron AMPA receptor assessed as change in kainate-induced current at 10^-8 M measured for 2 mins by patch clamp assay (rvb = 100%); in short: as §1
[6] = target: T1, Glutamate receptor ionotropic, AMPA (Rattus norvegicus); assay: Positive allosteric modulation of rat Purkinje neuron AMPA receptor assessed as change in kainate-induced current at 10^-7 M measured for 2 mins by patch clamp assay (rvb = 100%); in short: as §1
[7] = target: T1, Glutamate receptor ionotropic, AMPA (Rattus norvegicus); assay: Positive allosteric modulation of rat Purkinje neuron AMPA receptor assessed as change in kainate-induced current at 10^-6 M measured for 2 mins by patch clamp assay (rvb = 100%); in short: as §1
[8] = target: T1, Glutamate receptor ionotropic, AMPA (Rattus norvegicus); assay: Positive allosteric modulation of rat Purkinje neuron AMPA receptor assessed as change in kainate-induced current at 10^-5 M measured for 2 mins by patch clamp assay (rvb = 100%)
[9] = target: T1, Glutamate receptor ionotropic, AMPA (Rattus norvegicus); assay: Positive allosteric modulation of rat Purkinje neuron AMPA receptor assessed as change in kainate-induced current at 3 x 10^-5 M measured for 2 mins by patch clamp assay (rvb = 100%)

SMILES	Activity [1] [%]	Activity [2] [%]	Activity [3] [%]	Activity [4] [%]	Activity [5] [%]	Activity [6] [%]	Activity [7] [%]	Activity [8] [%]	Activity [9] [%]
CCc1nc2c(c(Oc3ccc(Oc4nc(CC)nc5c4CCCC5)cc3)n1)CCCC2	100	117	126	155	128	100			
CC(C)c1nc2c(c(Oc3ccc(Oc4nc(C(C)C)nc5c4CCCC5)cc3)n1)CCCC2	100	84	72	82	92	98			
Cc1nc2c(c(Oc3ccc(Oc4nc(C)nc5c4CCCC5)cc3)n1)CCCC2	108	132	143	170	123	85	78		
CC(C)(C)c1nc2c(c(Oc3ccc(Oc4nc(C(C)(C)C)nc5c4CCCC5)cc3)n1)CCCC2		100	108	120	125	133	145		
c1cc(Oc2nc(C3CC3)nc3c2CCCC3)ccc1Oc1nc(C2CC2)nc2c1CCCC2		100	100	95	96	97	96		
NS(=O)(=O)c1cc2c(cc1Cl)NC(C1CC3C=CC1C3)NS2(=O)=O (stereo not given)						100	145	235	560
